Experimental data reported in ChEMBL document CHEMBL1156597, “Structure-activity relationship of kahalalide F synthetic analogues” (J Med Chem, 2008).

How the values were obtained:
DU-145 = assay: Cytotoxicity against human DU145 cells after 48 hrs by SRB assay; type: functional, cell-based; conditions: Homo sapiens, DU-145, 48 h; for CC50: read-out: LC50 (the source's name)
Method in brief: (§1)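 Cells grown in RPMI 1640 with 10% FBS and penicillin/streptomycin at 37 °C and 5% CO₂, trypsinized, then seeded at 5 × 10³/well. After 18 h drug-free attachment, samples in DMSO/EtOH/PBS (0.5:0.5:99) were added for 48 h continuous exposure. Cells were fixed with cold TCA (1 h, 4 °C) and stained with SRB (10 min). Tris-solubilized stain read at 490 nm. Triplicate wells, mean ± SD; GI₅₀ derived.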

LNCaP = assay: Cytotoxicity against human LNcaP cells after 48 hrs by SRB assay; type: functional; conditions: for CC50: read-out: LC50 (the source's name); method in brief: as §1
[1] = Cytotoxicity against human IGROV cells after 48 hrs by SRB assay; type: functional; conditions: for CC50: read-out: LC50 (the source's name); method in brief: as §1
[2] = Cytotoxicity against human IGROV-ET cells after 48 hrs by SRB assay; type: functional; conditions: for CC50: read-out: LC50 (the source's name); method in brief: as §1
SK-BR-3 = assay: Cytotoxicity against human SKBR3 cells after 48 hrs by SRB assay; type: functional; conditions: SK-BR-3, 48 h; for CC50: read-out: LC50 (the source's name); method in brief: as §1
SK-MEL-28 = assay: Cytotoxicity against human SK-MEL-28 cells after 48 hrs by SRB assay; type: functional, cell-based; conditions: Homo sapiens, SK-MEL-28, 48 h; for CC50: read-out: LC50 (the source's name); method in brief: as §1
A549 = assay: Cytotoxicity against human A549 cells after 48 hrs by SRB assay; type: functional, cell-based; conditions: Homo sapiens, A549, 48 h; method in brief: as §1
K562 = assay: Cytotoxicity against human K562 cells after 48 hrs by SRB assay; type: functional; conditions: K562, 48 h; for CC50: read-out: LC50 (the source's name); method in brief: as §1
PANC-1 = assay: Cytotoxicity against human PANC1 cells after 48 hrs by SRB assay; type: functional; conditions: PANC-1, 48 h; for CC50: read-out: LC50 (the source's name); method in brief: as §1
HT-29 = assay: Cytotoxicity against human HT29 cells after 48 hrs by SRB assay; type: functional, cell-based; conditions: Homo sapiens, HT-29, 48 h; for CC50: read-out: LC50 (the source's name); method in brief: as §1
LoVo [3] = assay: Cytotoxicity against human LoVo cells after 48 hrs by SRB assay; type: functional; conditions: for CC50: read-out: LC50 (the source's name)
LoVo [4] = assay: Cytotoxicity against human doxorubicin resistant LoVo cells after 48 hrs by SRB assay; type: functional; conditions: for CC50: read-out: LC50 (the source's name); method in brief: as §1
HeLa = assay: Cytotoxicity against human HeLa cells after 48 hrs by SRB assay; type: functional; conditions: for CC50: read-out: LC50 (the source's name); method in brief: as §1
[5] = Cytotoxicity against human HeLa-APL cells after 48 hrs by SRB assay; type: functional; method in brief: as §1

Work on `C=C1NC(=O)[C@H](Cc2ccccc2)NC(=O)[C@@H](C(C)C)NC(=O)[C@@H]([C@H](C)CC)NC(=O)[C@H](NC(=O)[C@H](NC(=O)[C@H](CCCN)NC(=O)[C@H]2CCCN2C(=O)[C@H](NC(=O)[C@@H](NC(=O)[C@@H](NC(=O)[C@H](NC(=O)CCCC(C)C)C(C)C)[C@@H](C)O)C(C)C)C(C)C)[C@H](C)CC)[C@H](C)OC(=O)[C@H](C(C)C)NC1=O` yielded a GI50 (DU-145) of 901 nM, a GI50 (DU-145; read-out: GI50) of 1110 nM and a CC50 (DU-145) of 730 nM. For the same compound, the GI50 (LNCaP) was 1440 nM, the TGI (LNCaP) was 1860 nM and the CC50 (LNCaP) was 1410 nM. For the same compound, the GI50 [1] was 442 nM, the GI50 ([1]; read-out: GI50) was 630 nM and the CC50 [1] was 334 nM. It also gave a GI50 [2] of 366 nM, a GI50 ([2]; read-out: GI50) of 349 nM and a CC50 [2] of 392 nM. For the same compound, the TGI (SK-BR-3) was 412 nM, the GI50 (SK-BR-3; read-out: GI50) was 458 nM and the CC50 (SK-BR-3) was 360 nM. The TGI (SK-MEL-28) was 1130 nM, the GI50 (SK-MEL-28; read-out: GI50) was 1100 nM and the CC50 (SK-MEL-28) was 1160 nM. The LC50 (A549) was 1070 nM, the TGI (A549) was 1140 nM and the GI50 (A549; read-out: GI50) was 1200 nM. It also gave a GI50 (K562) of 2470 nM, a TGI (K562) of 3010 nM and a CC50 (K562) of 1950 nM. The CC50 (PANC-1) was 1790 nM, the GI50 (HT-29) was 638 nM and the TGI (HT-29) was 804 nM. For the same compound, the CC50 (HT-29) was 612 nM, the GI50 (LoVo [3]) was 309 nM and the TGI (LoVo [3]) was 318 nM. The CC50 (LoVo [3]) was 295 nM, the GI50 (LoVo [4]) was 393 nM and the TGI (LoVo [4]) was 3720 nM. For the same compound, the CC50 (LoVo [4]) was 235 nM, the CC50 (HeLa) was 646 nM and the GI50 [5] was 893 nM. The LC50 (concentration giving 50% net cell kill) [5] was 791 nM and the TGI [5] was 842 nM.
Compound `C/C=C1\NC(=O)[C@H](CCC2CCCCC2)NC(=O)[C@@H](C(C)C)NC(=O)[C@@H]([C@@H](C)CC)NC(=O)[C@H](NC(=O)[C@H](NC(=O)[C@H](CCCN)NC(=O)[C@H]2CCCN2C(=O)[C@H](NC(=O)[C@@H](NC(=O)[C@@H](NC(=O)[C@H](NC(=O)CCCC(C)C)C(C)C)[C@@H](C)O)C(C)C)C(C)C)[C@@H](C)CC)[C@@H](C)OC(=O)[C@H](C(C)C)NC1=O` has a GI50 (DU-145) of 472 nM, a GI50 (DU-145; read-out: GI50) of 464 nM and a CC50 (DU-145) of 553 nM. It also gave a GI50 (LNCaP) of 384 nM, a TGI (LNCaP) of 625 nM and a CC50 (LNCaP) of 661 nM. It also gave a GI50 [1] of 372 nM, a GI50 ([1]; read-out: GI50) of 276 nM and a CC50 [1] of 378 nM. The GI50 [2] was 312 nM, the GI50 ([2]; read-out: GI50) was 232 nM and the CC50 [2] was 350 nM. The TGI (SK-BR-3) was 205 nM, the GI50 (SK-BR-3; read-out: GI50) was 165 nM and the CC50 (SK-BR-3) was 256 nM. The TGI (SK-MEL-28) was 1000 nM, the GI50 (SK-MEL-28; read-out: GI50) was 1020 nM and the CC50 (SK-MEL-28) was 983 nM. It also gave a GI50 (A549) of 857 nM, an LC50 (A549) of 959 nM and a GI50 (A549; read-out: GI50) of 756 nM. It also gave a GI50 (K562) of 1420 nM, a TGI (K562) of 1410 nM and a CC50 (K562) of 1390 nM. The GI50 (PANC-1) was 1120 nM, the TGI (PANC-1) was 1290 nM and the CC50 (PANC-1) was 1490 nM. The GI50 (HT-29) was 294 nM, the TGI (HT-29) was 352 nM and the CC50 (HT-29) was 359 nM. It also gave a GI50 (LoVo [3]) of 266 nM, a TGI (LoVo [3]) of 282 nM and a CC50 (LoVo [3]) of 298 nM. The GI50 (LoVo [4]) was 224 nM, the TGI (LoVo [4]) was 258 nM and the CC50 (LoVo [4]) was 296 nM. For the same compound, the GI50 (HeLa) was 304 nM, the TGI (HeLa) was 313 nM and the CC50 (HeLa) was 500 nM. The GI50 [5] was 319 nM, the LC50 (concentration giving 50% net cell kill) [5] was 617 nM and the TGI [5] was 499 nM.
For `C/C=C1\NC(=O)[C@H](Cc2c[nH]c3ccccc23)NC(=O)[C@@H](C(C)C)NC(=O)[C@@H]([C@H](C)CC)NC(=O)[C@H](NC(=O)[C@H](NC(=O)[C@H](CCCN)NC(=O)[C@H]2CCCN2C(=O)[C@H](NC(=O)[C@@H](NC(=O)[C@@H](NC(=O)[C@H](NC(=O)CCCC(C)C)C(C)C)[C@@H](C)O)C(C)C)C(C)C)[C@H](C)CC)[C@H](C)OC(=O)[C@H](C(C)C)NC1=O`, the GI50 (DU-145) was 823 nM, the GI50 (DU-145; read-out: GI50) was 832 nM and the CC50 (DU-145) was 785 nM. The GI50 (LNCaP) was 2060 nM, the TGI (LNCaP) was 1610 nM and the CC50 (LNCaP) was 1400 nM. The GI50 [1] was 71.8 nM, the GI50 ([1]; read-out: GI50) was 87.5 nM and the CC50 [1] was 57.4 nM. It also gave a GI50 [2] of 439 nM, a GI50 ([2]; read-out: GI50) of 461 nM and a CC50 [2] of 418 nM. The TGI (SK-BR-3) was 383 nM, the GI50 (SK-BR-3; read-out: GI50) was 345 nM and the CC50 (SK-BR-3) was 425 nM. For the same compound, the CC50 (SK-MEL-28) was 1390 nM, the LC50 (A549) was 1380 nM and the TGI (A549) was 1490 nM. For the same compound, the GI50 (A549; read-out: GI50) was 1610 nM, the GI50 (K562) was 4840 nM and the TGI (K562) was 4700 nM. For the same compound, the CC50 (K562) was 2550 nM, the CC50 (PANC-1) was 2390 nM and the GI50 (HT-29) was 1050 nM. The TGI (HT-29) was 1510 nM, the CC50 (HT-29) was 1190 nM and the GI50 (LoVo [3]) was 628 nM. For the same compound, the TGI (LoVo [3]) was 957 nM, the CC50 (LoVo [3]) was 1430 nM and the GI50 (LoVo [4]) was 507 nM. The TGI (LoVo [4]) was 659 nM, the CC50 (LoVo [4]) was 1470 nM and the GI50 (HeLa) was 1360 nM. The TGI (HeLa) was 1130 nM, the CC50 (HeLa) was 935 nM and the GI50 [5] was 1360 nM. It also gave an LC50 (concentration giving 50% net cell kill) [5] of 975 nM and a TGI [5] of 1150 nM.
`C/C=C1\NC(=O)[C@H](Cc2ccccc2Cl)NC(=O)[C@@H](C(C)C)NC(=O)[C@@H]([C@H](C)CC)NC(=O)[C@H](NC(=O)[C@H](NC(=O)[C@H](CCCN)NC(=O)[C@H]2CCCN2C(=O)[C@H](NC(=O)[C@@H](NC(=O)[C@@H](NC(=O)[C@H](NC(=O)CCCC(C)C)C(C)C)[C@@H](C)O)C(C)C)C(C)C)[C@H](C)CC)[C@H](C)OC(=O)[C@H](C(C)C)NC1=O` showed a GI50 (DU-145) of 391 nM, a GI50 (DU-145; read-out: GI50) of 180 nM and a CC50 (DU-145) of 670 nM. For the same compound, the GI50 (LNCaP) was 92.8 nM, the TGI (LNCaP) was 359 nM and the CC50 (LNCaP) was 832 nM. For the same compound, the GI50 [1] was 118 nM, the GI50 ([1]; read-out: GI50) was 72.3 nM and the CC50 [1] was 204 nM. For the same compound, the GI50 [2] was 142 nM, the GI50 ([2]; read-out: GI50) was 97.3 nM and the CC50 [2] was 196 nM. The GI50 (SK-BR-3) was 56.8 nM, the GI50 (SK-BR-3; read-out: GI50) was 54.9 nM and the CC50 (SK-BR-3) was 111 nM. For the same compound, the GI50 (SK-MEL-28) was 638 nM, the GI50 (SK-MEL-28; read-out: GI50) was 386 nM and the CC50 (SK-MEL-28) was 1050 nM. It also gave a GI50 (A549) of 659 nM, an LC50 (A549) of 1040 nM and a GI50 (A549; read-out: GI50) of 418 nM. The GI50 (K562) was 1850 nM, the TGI (K562) was 1850 nM and the CC50 (K562) was 1850 nM. For the same compound, the GI50 (PANC-1) was 1510 nM, the TGI (PANC-1) was 1700 nM and the CC50 (PANC-1) was 1700 nM. The GI50 (HT-29) was 89 nM, the TGI (HT-29) was 113 nM and the CC50 (HT-29) was 144 nM. The GI50 (LoVo [3]) was 43.4 nM, the TGI (LoVo [3]) was 63.5 nM and the CC50 (LoVo [3]) was 111 nM. For the same compound, the GI50 (LoVo [4]) was 44.3 nM, the TGI (LoVo [4]) was 46.9 nM and the CC50 (LoVo [4]) was 85.1 nM. It also gave a GI50 (HeLa) of 274 nM, a TGI (HeLa) of 506 nM and a CC50 (HeLa) of 889 nM. For the same compound, the GI50 [5] was 312 nM, the LC50 (concentration giving 50% net cell kill) [5] was 931 nM and the TGI [5] was 533 nM.
